# ChEMBL document CHEMBL1772954, “Antifungal, cytotoxic and SAR studies of a series of N-alkyl, N-aryl and N-alkylphenyl-1,4-pyrrolediones and related compounds” (Bioorg Med Chem, 2011)
# How the values were obtained:
# MCF7 = experiment: Cytotoxicity against human MCF7 cells assessed as cell growth after 2 days by sulforhodamine B assay; format: functional; conditions: MCF7, 48 h
# In short: (§1)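 NCI cell lines were run by the Monks method: cells were plated with compounds from DMSO stocks and incubated 2 days at 37 °C in 5% CO2, in duplicate. Cells were fixed with cold TCA, stained with 0.4% SRB, and the bound dye was solubilized in 10 mM tris-base and read at 515 nm. The zero-day control was subtracted, and GI50 was taken from the curves.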
# Aspergillus flavus = experiment: Antifungal activity against Aspergillus flavus ATCC 9170; format: functional
# In short: (§2)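 Broth microdilution per CLSI M38-A2 in RPMI-1640 with MOPS at pH 7.0. Inoculum 1-5 × 10^3 CFU/mL, with twofold compound dilutions spanning 250-0.24 µg/ml (final DMSO <1%). Plates incubated at 35 °C, moist and dark, and read when the control fungus had grown. MIC is total growth inhibition. MFC comes from subculturing clear wells in duplicate onto SDA.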
# Saccharomyces cerevisiae = experiment: Antifungal activity against Saccharomyces cerevisiae ATCC 9763; format: functional
# In short: (§3)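 CLSI M27-A3 broth microdilution in RPMI-1640 buffered to pH 7.0 with MOPS. Inoculum 1-5 × 10^3 CFU/mL. Compound twofold dilutions from 250 to 0.24 µg/ml, final DMSO <1%. Incubated at 35 °C in a moist, dark chamber and read at 48 h. MIC is the lowest concentration giving total growth inhibition. For MFC, 5 µL from clear wells was plated in duplicate on SDA; MFC is the lowest concentration with no growth.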
# Candida albicans = experiment: Antifungal activity against Candida albicans ATCC 10213; format: functional; in short: as §3
# Aspergillus niger = experiment: Antifungal activity against Aspergillus niger ATCC 9029; format: functional; in short: as §2
# [1] = system: Trichophyton mentagrophytes; experiment: Antifungal activity against Trichophyton mentagrophytes ATCC 9972; format: functional
# In short: (§4)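 Dermatophytes tested by CLSI M38-A2 microdilution in MOPS-buffered RPMI-1640 at pH 7.0. Inoculum 1-5 × 10^3 CFU/mL; compounds 250 to 0.24 µg/ml in twofold steps, final DMSO <1%. Incubated at 28 °C in a moist, dark chamber and read according to control growth. MIC is the lowest concentration with complete inhibition. MFC is the lowest concentration with no growth after duplicate subculture on SDA.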
# Trichophyton rubrum = experiment: Antifungal activity against Trichophyton rubrum C 113 2000; format: functional; in short: as §4
# NCI-H460 = experiment: Cytotoxicity against human H460 cells assessed as cell growth after 2 days by sulforhodamine B assay; format: functional; conditions: NCI-H460, 48 h; in short: as §1
# Aspergillus fumigatus = experiment: Antifungal activity against Aspergillus fumigatus ATCC 26934; format: functional; in short: as §2
# SF-268 = experiment: Cytotoxicity against human SF268 cells assessed as cell growth after 2 days by sulforhodamine B assay; format: functional; conditions: SF-268, 48 h; in short: as §1
# [2] = Cytotoxicity against human erythrocytes assessed as hemolysis by spectrometric analysis; format: cell-based, Erythrocyte
# In short: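 Human heparinized red blood cells were washed in PBS at pH 7.0 and suspended at 4% in sterile 5% glucose. Compounds from DMSO stocks were diluted in 5% glucose to final concentrations of 250 to 0.24 µg/ml and incubated with the cells at 37 °C. Released hemoglobin was read at 540 nm. HC50 is the concentration giving 50% lysis relative to the drug-free value.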
# Cryptococcus neoformans = experiment: Antifungal activity against Cryptococcus neoformans ATCC 32264; format: functional; in short: as §3
# Candida tropicalis = experiment: Antifungal activity against Candida tropicalis C 131 2000; format: functional; in short: as §3
# Nannizzia gypsea = experiment: Antifungal activity against Microsporum gypseum C 115 2000; format: functional; in short: as §4
MIC (Aspergillus flavus) [µg/mL],MIC (Saccharomyces cerevisiae) [µg/mL],MIC (Candida albicans) [µg/mL],MIC (Aspergillus niger) [µg/mL],MIC [1] [µg/mL],MIC (Trichophyton rubrum) [µg/mL],MIC (Aspergillus fumigatus) [µg/mL],MIC (Cryptococcus neoformans) [µg/mL],MIC (Nannizzia gypsea) [µg/mL],Compound,GI50 (MCF7) [µg/mL],MFC (Aspergillus flavus) [µg/mL],MFC (Saccharomyces cerevisiae) [µg/mL],MFC (Aspergillus niger) [µg/mL],MFC [1] [µg/mL],MFC (Trichophyton rubrum) [µg/mL],GI50 (NCI-H460) [µg/mL],MFC (Aspergillus fumigatus) [µg/mL],GI50 (SF-268) [µg/mL],MFC (Cryptococcus neoformans) [µg/mL],MFC (Nannizzia gypsea) [µg/mL],other results
31.2,3.9,3.9,15.6,7.81,1.95,31.2,7.81,3.9,O=C1C=CC(=O)N1CCc1ccccc1,3.6,31.2,7.81,15.6,15.6,3.9,4.7,31.2,4.1,15.6,7.81,HC50 [2]: > 250 µg/mL; MIC (Candida tropicalis): 15.6 µg/mL
31.2,0.97,3.9,15.6,3.9,1.95,15.6,15.6,0.97,O=C1C=CC(=O)N1CCCc1ccccc1,5.2,62.5,1.95,15.6,7.81,1.95,> 10,31.2,5.8,31.2,1.95,HC50 [2]: > 250 µg/mL; MFC (Candida tropicalis): 15.6 µg/mL; MIC (Candida tropicalis): 3.9 µg/mL
7.81,0.97,3.9,7.81,3.9,0.48,15.6,15.6,0.97,O=C1C=CC(=O)N1CCCCc1ccccc1,> 10,15.6,1.95,7.81,7.81,0.97,> 10,31.2,> 10,31.2,1.95,MFC (Candida albicans): 7.81 µg/mL; HC50 [2]: > 250 µg/mL; MFC (Candida tropicalis): 15.6 µg/mL; MIC (Candida tropicalis): 7.81 µg/mL
62.5,7.81,3.9,31.2,3.9,3.9,125,7.81,3.9,O=C1C=CC(=O)N1Cc1ccccc1,> 10,125,15.6,62.5,7.81,7.81,> 10,250,> 10,15.6,7.81,MFC (Candida albicans): 7.81 µg/mL; HC50 [2]: > 250 µg/mL; MIC (Candida tropicalis): 15.6 µg/mL
62.5,31.2,62.5,125,31.2,7.81,31.2,31.2,7.81,CC1=CC(=O)N(c2ccccc2)C1=O,> 10,125,125,250,62.5,15.6,> 10,62.5,> 10,62.5,15.6,MFC (Candida albicans): 125 µg/mL; HC50 [2]: > 250 µg/mL; MFC (Candida tropicalis): 125 µg/mL; MIC (Candida tropicalis): 62.5 µg/mL
62.5,3.9,3.9,31.2,7.81,3.9,250,15.6,7.81,O=C1C=CC(=O)N1c1ccccc1,> 10,125,7.81,62.5,7.81,7.81,> 10,> 250,> 10,62.5,15.6,MFC (Candida albicans): 7.81 µg/mL; HC50 [2]: > 250 µg/mL; MFC (Candida tropicalis): 15.6 µg/mL

Compound,MIC (Aspergillus flavus) [µg/mL],MIC (Saccharomyces cerevisiae) [µg/mL],MIC (Candida albicans) [µg/mL],MIC (Aspergillus niger) [µg/mL],MIC [1] [µg/mL],MIC (Trichophyton rubrum) [µg/mL],MIC (Aspergillus fumigatus) [µg/mL],MIC (Cryptococcus neoformans) [µg/mL],MIC (Nannizzia gypsea) [µg/mL],GI50 (MCF7) [µg/mL],MFC (Aspergillus flavus) [µg/mL],MFC (Saccharomyces cerevisiae) [µg/mL],MFC (Aspergillus niger) [µg/mL],MFC [1] [µg/mL],MFC (Trichophyton rubrum) [µg/mL],GI50 (NCI-H460) [µg/mL],MFC (Aspergillus fumigatus) [µg/mL],GI50 (SF-268) [µg/mL],MFC (Cryptococcus neoformans) [µg/mL],MFC (Nannizzia gypsea) [µg/mL],other results
CC(=O)N1CCN(c2ccc(OCC3COC(Cn4ccnc4)(c4ccc(Cl)cc4Cl)O3)cc2)CC1 (stereo not drawn) [KETOCONAZOLE],0.48,0.48,0.48,0.24,0.03,0.03,0.12,0.24,0.06,–,3.9,0.97,1.95,0.12,0.12,–,3.9,–,1.95,0.24,MFC (Candida albicans): 1.95 µg/mL; MFC (Candida tropicalis): 0.97 µg/mL
